Assay results: ChEMBL document CHEMBL1944560, “Antitumor agents 292. Design, synthesis and pharmacological study of S- and O-substituted 7-mercapto- or hydroxy-coumarins and chromones as potent cytotoxic agents” (2012)
Each block holds one compound with its values, some of them ahead of it.

How the values were obtained:
KB = experiment: Antiproliferative activity against human KB cells after 72 hrs by SRB assay; type: functional
How it was run: (§1)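 Cells fixed in situ with 10% TCA at time of drug addition as time-zero reference. Drug exposure 72 h after attachment, then 10% TCA fixation and 0.4% SRB in 1% HOAc for 10 min. Unbound dye washed off with 1% HOAc, bound dye dissolved in 10 mM trizma base, absorbance read at 515 nm. GI50 is the concentration halving net protein increase relative to control.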

[1] = Antiproliferative activity against human KBVIN cells after 72 hrs by SRB assay; type: functional; how it was run: as §1
A549 [2] = experiment: Antiproliferative activity against human A549 cells after 72 hrs by SRB assay; type: functional; conditions: A549, 72 h; how it was run: as §1
DU-145 = experiment: Antiproliferative activity against human DU145 cells after 72 hrs by SRB assay; type: functional; conditions: DU-145, 72 h; how it was run: as §1
A549 [3] = experiment: Antiproliferative activity against human A549 cells after 48 hrs by MTT assay; type: functional, cell-based
How it was run: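 A549 seeded at 5 × 10^3 cells/well. Exposed to 0.06, 0.23, 0.94, 3.75, 15 or 60 μg/mL for 48 h, then medium replaced. MTT (5 mg/mL solution) added for 4 h at 37 °C, formazan dissolved in DMSO, absorbance at 570 nm. Viability expressed as % of untreated cells. Mean ± SD of three independent experiments.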

A549 [4] = experiment: Induction of apoptosis in human A549 cells after 48 hrs by DNA fluorochrome Hoechst-staining based fluorescence microscopy; type: functional, cell-based
How it was run: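 A549 seeded at 5 × 10^3 cells/well, treated at 0, 1, 5 and 10 µg/mL for 48 h. Monolayer fixed and stained with Hoechst 33258 for 20 min, washed with PBS, examined by fluorescence microscopy. Cells with condensed or fragmented, brightly stained nuclei scored apoptotic. Three independent experiments.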

A549 [5] = experiment: Induction of cell cycle arrest in human A549 cells assessed as G0/G1 phase cells at 1 mg after 48 hrs by FACS-based flow cytometry (reference value: 26.9%); type: functional
A549 [6] = experiment: Induction of cell cycle arrest in human A549 cells assessed as G0/G1 phase cells at 5 mg after 48 hrs by FACS-based flow cytometry (reference value: 26.9%); type: functional
A549 [7] = experiment: Induction of cell cycle arrest in human A549 cells assessed as G0/G1 phase cells at 10 mg after 48 hrs by FACS-based flow cytometry (reference value: 26.9%); type: functional
A549 [8] = experiment: Induction of cell cycle arrest in human A549 cells assessed as G2/M phase cells at 1 mg after 48 hrs by FACS-based flow cytometry (reference value: 6.36%); type: functional
A549 [9] = experiment: Induction of cell cycle arrest in human A549 cells assessed as G2/M phase cells at 5 mg after 48 hrs by FACS-based flow cytometry (reference value: 6.36%); type: functional
A549 [10] = experiment: Induction of cell cycle arrest in human A549 cells assessed as G2/M phase cells at 10 mg after 48 hrs by FACS-based flow cytometry (reference value: 6.36%); type: functional
A549 [11] = experiment: Induction of cell cycle arrest in human A549 cells assessed as S phase cells at 1 mg after 48 hrs by FACS-based flow cytometry (reference value: 66.74%); type: functional
A549 [12] = experiment: Induction of cell cycle arrest in human A549 cells assessed as S phase cells at 5 mg after 48 hrs by FACS-based flow cytometry (reference value: 66.74%); type: functional
A549 [13] = experiment: Induction of cell cycle arrest in human A549 cells assessed as S phase cells at 10 mg after 48 hrs by FACS-based flow cytometry (reference value: 66.74%); type: functional

GI50 (KB): 0.92 µM
GI50 (A549 [2]): 2.11 µM
GI50 (DU-145): 1.15 µM
SMILES: Cc1cc(=O)oc2cc(Sc3cccc(Cl)n3)ccc12
GI50 [1]: 0.92 µM
Activity (A549 [3]): Dose-dependent effect
Activity (A549 [4]): Dose-dependent effect
Activity (A549 [5]): 5.02%
Activity (A549 [6]): 0.67%
Activity (A549 [7]): 0.12%
Activity (A549 [8]): 83.58%
Activity (A549 [9]): 88.98%
Activity (A549 [10]): 83.86%
Activity (A549 [11]): 11.4%
Activity (A549 [12]): 10.36%
Activity (A549 [13]): 16.03%

GI50 (KB): > 34 µM
GI50 (A549 [2]): > 34 µM
GI50 (DU-145): 27.7 µM
SMILES: CCc1cc(=O)c2ccc(OCc3ccccc3)c(C)c2o1
GI50 [1]: 24.8 µM

GI50 (KB): > 33.7 µM
GI50 (A549 [2]): > 33.7 µM
GI50 (DU-145): > 33.7 µM
SMILES: Cc1cccc(CSc2ccc3c(C)cc(=O)oc3c2)c1
GI50 [1]: > 33.7 µM

GI50 (KB): > 28.5 µM
GI50 (A549 [2]): > 28.5 µM
GI50 (DU-145): > 28.5 µM
SMILES: Cc1cc(=O)oc2cc(SCc3cccc(C(F)(F)F)c3)ccc12
GI50 [1]: > 28.5 µM

GI50 (KB): > 28.8 µM
GI50 (A549 [2]): > 28.8 µM
GI50 (DU-145): > 28.8 µM
SMILES: CCc1cc(=O)c2ccc(Sc3cccc(Cl)[n+]3[O-])c(C)c2o1
GI50 [1]: > 28.8 µM

GI50 (KB): > 31.3 µM
GI50 (A549 [2]): > 31.3 µM
GI50 (DU-145): > 31.3 µM
SMILES: CCc1cc(=O)c2ccc(OCc3cccc(C#N)c3)c(C)c2o1
GI50 [1]: > 31.3 µM

GI50 (KB): > 32.5 µM
GI50 (A549 [2]): > 32.5 µM
GI50 (DU-145): > 32.5 µM
SMILES: Cc1cc(=O)oc2cc(SCc3cccc(C#N)c3)ccc12
GI50 [1]: > 32.5 µM

GI50 (KB): > 30.1 µM
GI50 (A549 [2]): > 30.1 µM
GI50 (DU-145): > 30.1 µM
SMILES: CCc1cc(=O)c2ccc(Sc3cccc(Cl)n3)c(C)c2o1
GI50 [1]: 23.9 µM

GI50 (KB): 28.6 µM
GI50 (A549 [2]): 24.9 µM
GI50 (DU-145): 24.1 µM
SMILES: CCc1cc(=O)c2ccc(OCc3cccc(C)c3)c(C)c2o1
GI50 [1]: 24.9 µM

GI50 (KB): > 32 µM
GI50 (A549 [2]): > 32 µM
GI50 (DU-145): > 32 µM
SMILES: COc1cccc(CSc2ccc3c(C)cc(=O)oc3c2)c1
GI50 [1]: > 32 µM

GI50 (KB): > 31.3 µM
GI50 (A549 [2]): > 31.3 µM
GI50 (DU-145): > 31.3 µM
SMILES: Cc1cc(=O)oc2cc(Sc3cccc(Cl)[n+]3[O-])ccc12
GI50 [1]: 24.5 µM

GI50 (KB): > 31.5 µM
GI50 (A549 [2]): > 31.5 µM
GI50 (DU-145): > 31.5 µM
SMILES: CCc1cc(=O)c2ccc(Sc3cccc(Cl)n3)cc2o1
GI50 [1]: > 31.5 µM

GI50 (KB): > 30 µM
GI50 (A549 [2]): > 30 µM
GI50 (DU-145): > 30 µM
SMILES: CCc1cc(=O)c2ccc(Sc3cccc(Cl)[n+]3[O-])cc2o1
GI50 [1]: > 30 µM

The next lines start with the compound.

SMILES: Cc1cc(=O)oc2cc(SCc3cccc(OC(F)(F)F)c3)ccc12
GI50 (KB): 14.8 µM
GI50 [1]: 15.3 µM
GI50 (A549 [2]): 17.4 µM
GI50 (DU-145): 15.5 µM

SMILES: COc1cc(CSc2ccc3c(C)cc(=O)oc3c2)cc(OC)c1
GI50 (KB): > 29.2 µM
GI50 [1]: > 29.2 µM
GI50 (A549 [2]): > 29.2 µM
GI50 (DU-145): > 29.2 µM

SMILES: CCc1oc2c(C)c(OC)ccc2c(=O)c1Br
GI50 (KB): > 33.6 µM
GI50 [1]: 23.2 µM
GI50 (A549 [2]): > 33.6 µM
GI50 (DU-145): > 33.6 µM

SMILES: COc1ccc2c(=O)cc(C(C)Br)oc2c1CBr (stereo not given)
GI50 (KB): 15.1 µM
GI50 [1]: 17 µM
GI50 (A549 [2]): > 26.6 µM
GI50 (DU-145): > 26.6 µM

SMILES: CCc1oc2c(C)c(OCc3ccccc3)ccc2c(=O)c1Br
GI50 (KB): > 26.8 µM
GI50 [1]: > 26.8 µM
GI50 (A549 [2]): > 26.8 µM
GI50 (DU-145): > 26.8 µM

SMILES: CCc1cc(=O)c2ccc(OCC(C)C)c(CBr)c2o1
GI50 (KB): > 29.5 µM
GI50 [1]: > 29.5 µM
GI50 (A549 [2]): > 29.5 µM
GI50 (DU-145): > 29.5 µM

SMILES: COC(=O)c1cccc(CSc2ccc3c(C)cc(=O)oc3c2)c1
GI50 (KB): 2.06 µM
GI50 [1]: 5.41 µM
GI50 (A549 [2]): 7.7 µM
GI50 (DU-145): 14.1 µM

SMILES: CC(C)Oc1ccc2c(=O)cc(C(C)Br)oc2c1CBr (stereo not given)
GI50 (KB): 12.8 µM
GI50 [1]: 11.4 µM
GI50 (A549 [2]): 12.8 µM
GI50 (DU-145): 15.5 µM

SMILES: Cc1cc(=O)oc2cc(SCc3ccncc3)ccc12
GI50 (KB): > 35.3 µM
GI50 [1]: > 35.3 µM
GI50 (A549 [2]): > 35.3 µM
GI50 (DU-145): > 35.3 µM

SMILES: COc1cc(CSc2ccc3c(C)cc(=O)oc3c2)c([N+](=O)[O-])cc1OC
GI50 (KB): > 25.8 µM
GI50 [1]: > 25.8 µM
GI50 (A549 [2]): > 25.8 µM
GI50 (DU-145): > 25.8 µM

SMILES: CCc1cc(=O)c2ccc(OCc3cccc(C(F)(F)F)c3)c(C)c2o1
GI50 (KB): > 27.6 µM
GI50 [1]: > 27.6 µM
GI50 (A549 [2]): > 27.6 µM
GI50 (DU-145): > 27.6 µM

SMILES: CC(C)COc1ccc2c(=O)cc(C(C)Br)oc2c1CBr (stereo not given)
GI50 (KB): 10.9 µM
GI50 [1]: 9.45 µM
GI50 (A549 [2]): 8.71 µM
GI50 (DU-145): 10.5 µM

SMILES: CCc1cc(=O)c2ccc(OC(C)C)c(CBr)c2o1
GI50 (KB): > 30.8 µM
GI50 [1]: > 30.8 µM
GI50 (A549 [2]): > 30.8 µM
GI50 (DU-145): > 30.8 µM

SMILES: COc1ccc(Br)c(CSc2ccc3c(C)cc(=O)oc3c2)c1
GI50 (KB): 16 µM
GI50 [1]: > 25.6 µM
GI50 (A549 [2]): 15.3 µM
GI50 (DU-145): > 25.6 µM

SMILES: CCc1cc(=O)c2ccc(OC)c(CBr)c2o1
GI50 (KB): > 33.6 µM
GI50 [1]: > 33.6 µM
GI50 (A549 [2]): > 33.6 µM
GI50 (DU-145): > 33.6 µM

SMILES: CCOc1ccc2c(=O)cc(CC)oc2c1CBr
GI50 (KB): > 32.1 µM
GI50 [1]: > 32.1 µM
GI50 (A549 [2]): > 32.1 µM
GI50 (DU-145): > 32.1 µM

SMILES: CCc1oc2c(C)c(OC(C)C)ccc2c(=O)c1Br
GI50 (KB): 22.6 µM
GI50 [1]: 5.84 µM
GI50 (A549 [2]): > 30.8 µM
GI50 (DU-145): > 30.8 µM

SMILES: Cc1cc(=O)oc2cc(SC3CCOC3=O)ccc12 (stereo not given)
GI50 (KB): > 36.2 µM
GI50 [1]: > 36.2 µM
GI50 (A549 [2]): > 36.2 µM
GI50 (DU-145): > 36.2 µM

SMILES: CC(=O)O[C@H]1C(=O)[C@@]2(C)[C@H]([C@H](OC(=O)c3ccccc3)[C@]3(O)C[C@H](OC(=O)[C@H](O)[C@@H](NC(=O)c4ccccc4)c4ccccc4)C(C)=C1C3(C)C)[C@]1(OC(C)=O)CO[C@@H]1C[C@@H]2O [PACLITAXEL]
GI50 (KB): 0.00412 µM
GI50 [1]: > 1 µM
GI50 (A549 [2]): 0.00546 µM
GI50 (DU-145): 0.00386 µM

SMILES: CCc1oc2c(C)c(OCc3cccc(C(F)(F)F)c3)ccc2c(=O)c1Br
GI50 (KB): > 22.7 µM
GI50 [1]: > 22.7 µM
GI50 (A549 [2]): > 22.7 µM
GI50 (DU-145): > 22.7 µM

SMILES: Cc1cc(=O)oc2cc(SCc3ccccn3)ccc12
GI50 (KB): > 35.3 µM
GI50 [1]: > 35.3 µM
GI50 (A549 [2]): > 35.3 µM
GI50 (DU-145): > 35.3 µM

SMILES: Cc1cc(=O)oc2cc(SCc3cccnc3)ccc12
GI50 (KB): > 35.3 µM
GI50 [1]: > 35.3 µM
GI50 (A549 [2]): > 35.3 µM
GI50 (DU-145): > 35.3 µM

SMILES: CCOc1ccc2c(=O)cc(C(C)Br)oc2c1CBr (stereo not given)
GI50 (KB): 15.6 µM
GI50 [1]: 12.8 µM
GI50 (A549 [2]): 19.8 µM
GI50 (DU-145): 20.9 µM
